Measured values published in ChEMBL document CHEMBL1133102, “Novel inhibitors of nucleoside triphosphate diphosphohydrolases: chemical synthesis and biochemical and pharmacological characterizations” (J Med Chem, 2000).

What was measured:
Format in all cases: tissue-based
[1] = target: T1, Ectonucleoside triphosphate diphosphohydrolase 1 (Bos taurus, UniProt O18956); test: (§1) Tested for inhibition of Nucleoside Triphosphate Diphosphohydrolase (NTPDase) from bovine spleen.
T1 sequence (O18956 whole entry): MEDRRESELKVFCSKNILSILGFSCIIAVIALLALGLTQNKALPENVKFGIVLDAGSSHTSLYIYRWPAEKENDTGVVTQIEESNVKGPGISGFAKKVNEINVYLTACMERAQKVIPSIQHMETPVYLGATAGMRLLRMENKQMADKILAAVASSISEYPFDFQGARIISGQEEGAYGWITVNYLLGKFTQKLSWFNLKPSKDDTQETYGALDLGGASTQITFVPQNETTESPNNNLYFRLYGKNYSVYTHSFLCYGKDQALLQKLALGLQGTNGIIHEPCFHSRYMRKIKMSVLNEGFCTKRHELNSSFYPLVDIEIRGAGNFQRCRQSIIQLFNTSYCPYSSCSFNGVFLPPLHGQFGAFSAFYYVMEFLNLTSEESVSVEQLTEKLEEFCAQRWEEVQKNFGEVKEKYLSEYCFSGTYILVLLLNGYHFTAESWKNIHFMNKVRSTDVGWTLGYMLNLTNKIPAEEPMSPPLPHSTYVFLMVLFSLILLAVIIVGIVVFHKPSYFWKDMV
Method in brief: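 Bovine spleen particulate fraction. Medium: 8 mM CaCl2, 5 mM tetramisole, 50 mM Tris, 50 mM imidazole, pH 7.6, 37 °C. Started with 1.9 μg enzyme, stopped after 7 min; Pi release read by malachite green. Triplicate.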

[2] = compound: Nc1ncnc2c1ncn2[C@@H]1O[C@H](COP(=O)(O)OP(=O)(O)O)[C@@H](O)[C@H]1O; test: as §1
Method in brief: (§2)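 Bovine spleen particulate fraction. […] Medium: 8 mM CaCl2, 5 mM tetramisole, 50 mM Tris, 50 mM imidazole, pH 7.6, 37 °C. Started with 1.9 μg enzyme, stopped after 7 min; Pi release read by malachite green. Triplicate.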

[3] = compound: CCCCNc1nc2c(N)ncnc2n1[C@@H]1O[C@H](COP(=O)(O)OP(=O)(O)OP(=O)(O)O)[C@@H](O)[C@H]1O; test: as §1; method in brief: as §2
[4] = compound: CCCCOc1nc2c(N)ncnc2n1[C@@H]1O[C@H](COP(=O)(O)OP(=O)(O)OP(=O)(O)O)[C@@H](O)[C@H]1O; test: as §1; method in brief: as §2
[5] = compound: Nc1ncnc2c1ncn2[C@@H]1O[C@H](COP(=O)(O)OP(=O)(O)OP(=O)(O)O)[C@@H](O)[C@H]1O; test: as §1; method in brief: as §2
[6] = compound: CCCCOc1nc(N)c2ncn([C@@H]3O[C@H](COP(=O)(O)OP(=O)(O)OP(=O)(O)O)[C@@H](O)[C@H]3O)c2n1; test: as §1; method in brief: as §2
[7] = compound: CCSc1nc2c(N)ncnc2n1[C@@H]1O[C@H](COP(=O)(O)OP(=O)(O)OP(=O)(O)O)[C@@H](O)[C@H]1O; test: as §1; method in brief: as §2
[8] = compound: Nc1ncnc2c1nc(Br)n2C1O[C@H](COP(=O)(O)OP(=O)(O)OP(=O)(O)O)[C@@H](O)[C@H]1O; test: as §1; method in brief: as §2
[9] = compound: CCCCSc1nc(N)c2ncn(C3O[C@H](COP(=O)(O)OP(=O)(O)O)[C@@H](O)[C@H]3O)c2n1; test: as §1; method in brief: as §2
[10] = compound: CCCCNc1nc(N)c2ncn([C@@H]3O[C@H](COP(=O)(O)OP(=O)(O)OP(=O)(O)O)[C@@H](O)[C@H]3O)c2n1; test: as §1; method in brief: as §2
[11] = compound: CCCCSc1nc(N)c2ncn([C@@H]3O[C@H](COP(=O)(O)OP(=O)(O)OP(=O)(O)O)[C@@H](O)[C@H]3O)c2n1; test: as §1; method in brief: as §2

Nc1ncnc2c1nc(SC1CCCCCC1)n2C1O[C@H](COP(=O)(O)OP(=O)(O)OP(=O)(O)O)[C@@H](O)[C@H]1O (stereo partly specified)
Ki [1]: 31 µM

B1: Ectonucleoside triphosphate diphosphohydrolase 1 (Bos taurus), O18956 (protein)
chain: T1 sequence (O18956 whole entry)
Km [2]: 33 µM
Km [3]: 20 µM
Km [4]: 26 µM
Km [5]: 18 µM
Km [6]: 28 µM
Km [7]: 12 µM
Km [8]: 22 µM
Km [9]: 63 µM
Km [10]: 32 µM
Km [11]: 36 µM
